The test system of data set [1] is Brain. Description: Drug uptake in Sprague-Dawley rat brain at 8 nM after 90 mins by autoradiography analysis in presence of 10 uM Ro 256981. The format is ADME, tissue-based. The following applies: 1.5 h, 0.008 µM.
A short description of data set [2]: Drug uptake in Sprague-Dawley rat forebrain at 8 nM after 90 mins by autoradiography analysis. The following applies: 1.5 h, 0.008 µM.
Data set [3] has as its target T1, Glutamate receptor ionotropic, NMDA 2B (Rattus norvegicus, UniProt Q00960). Description: Binding affinity to NMDAR NR2B in Sprague-Dawley rat brain thalamus. The format is tissue-based. The method, boiled down:
(§1)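 Saturation binding on mounted rat brain tissue sections. Sections were pre-incubated twice for 10 min at r.t. in 50 mM Tris-HCl pH 7.4 with 10 mM EDTA, then exposed to free [18F] ligand at 0.15–48 nM. Washes were 5, 5 and 15 min in 50 mM Tris-HCl pH 7.4 at 4 °C, followed by a cold distilled-water dip and drying on a hot plate. Autoradiographic optical densities (DLU/mm²) were converted with spiked brain-homogenate standards. Specific binding was taken as total minus nonspecific for each region. Kd and Bmax were obtained from Scatchard plots.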

Data set [4] has as its target T1, Glutamate receptor ionotropic, NMDA 2B. Description: Binding affinity to NMDAR NR2B in Sprague-Dawley rat brain cortex. The format is tissue-based. The method, boiled down: as §1
In data set [5] the test system is Cerebellum. Description: Drug uptake in Sprague-Dawley rat cerebellum at 8 nM after 90 mins by autoradiography analysis. The data set is classed as ADME, tissue-based. Particulars: 1.5 h, 0.008 µM; call rule not given here.
Data set [6] relates to Cortex. The data set is described as follows: Drug uptake in Sprague-Dawley rat cortex at 8 nM after 90 mins by autoradiography analysis. The following applies: 1.5 h, 0.008 µM. The data set is classed as ADME, tissue-based.
Data set [7] in a line: Lipophilicity, log D of the compound in octanol-[…] at 10 uM after 40 mins by shake flask method. The data set is classed as physicochemical. A digest of the protocol: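 Shake-flask method. Tubes held 1 mL octanol and 1 mL […] buffer plus [18F] tracer, were stirred for 40 min and centrifuged for 5 min. Two 100 µL aliquots from each phase were gamma-counted. logD7.4 was calculated from the ratio of octanol to aqueous radioactivity. Four tubes were used.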

The subject of data set [8] is Nucleic Acid. The data set is described as follows: Ratio of drug uptake in […] in Sprague-Dawley rat at 8 nM after 90 mins by autoradiography analysis. The format is ADME, tissue-based. The following applies: 1.5 h, 0.008 µM.
Data set [9] relates to Hippocampus. The data set is described as follows: Drug uptake in Sprague-Dawley rat hippocampus at 8 nM after 90 mins by autoradiography analysis. The format is ADME, tissue-based. Particulars: 1.5 h, 0.008 µM.
For data set [10], the system named is Striatum. The data set is described as follows: Binding to Sprague-Dawley rat striatum sections at 8 nM after 90 mins by autoradiography analysis. Particulars: in vitro, 1.5 h, 0.008 µM.
Data set [11] deals with T1, Glutamate receptor ionotropic, NMDA 2B. Description: Binding affinity to NMDAR NR2B in Sprague-Dawley rat brain striatum. The format is tissue-based. The method, boiled down: as §1
Data set [12] has as its system Thalamus. The data set is described as follows: Drug uptake in Sprague-Dawley rat thalamus at 8 nM after 90 mins by autoradiography analysis. The format is ADME, tissue-based. The following applies: 1.5 h, 0.008 µM.
The target of data set [13] is T1, Glutamate receptor ionotropic, NMDA 2B. The data set is described as follows: Binding affinity to NMDAR NR2B in Sprague-Dawley rat brain hippocampus. The format is tissue-based. The method, boiled down: as §1
The nature of data set [14]: Drug uptake in Sprague-Dawley rat olfactory tubercle at 8 nM after 90 mins by autoradiography analysis. The data set is classed as ADME, tissue-based. The following applies: 1.5 h, 0.008 µM.
Data set [15] deals with T1, Glutamate receptor ionotropic, NMDA 2B. Description: Binding affinity to NMDAR NR2B in Sprague-Dawley rat brain olfactory tubercle. The format is tissue-based. The method, boiled down: as §1
Data set [16] deals with Glutamate receptor ionotropic, NMDA 2B (Rattus norvegicus) (UniProt Q00960). Description: Ratio of Bmax to Kd at NMDAR NR2B in Sprague-Dawley rat brain hippocampus. The data set is classed as tissue-based. Particulars: tested as the 18F-labelled form. A digest of the protocol:
(§2)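 Bmax/Kd ratio for each brain region. Bmax and Kd came from Scatchard analysis of specific autoradiographic binding on rat brain sections. Free [18F] ligand ran from 0.15 to 48 nM, with Tris-HCl pH 7.4 pre-incubation and cold washes. Radioactivity was calibrated against spiked tissue-homogenate standards.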

Data set [17] shares this target. The data set is described as follows: Ratio of Bmax to Kd at NMDAR NR2B in Sprague-Dawley rat brain olfactory tubercle. The format is tissue-based. The following applies: tested as the 18F-labelled form. A digest of the protocol: as §2
For data set [18] the target is unchanged. Description: Ratio of Bmax to Kd at NMDAR NR2B in Sprague-Dawley rat brain striatum. The format is tissue-based. Particulars: tested as the 18F-labelled form. The method, boiled down: as §2
Data set [19] shares this target. Description: Binding affinity to NMDAR NR2B in Sprague-Dawley rat brain striatum assessed per mg of protein. The following applies: tested as the 18F-labelled form. The data set is classed as tissue-based. The method, boiled down: as §1
The target is the same in data set [20]. The data set is described as follows: Binding affinity to NMDAR NR2B in Sprague-Dawley rat brain hippocampus assessed per mg of protein. The format is tissue-based. Particulars: tested as the 18F-labelled form. A digest of the protocol:
as §1

Data set [21] shares this target. The data set is described as follows: Ratio of Bmax to Kd at NMDAR NR2B in Sprague-Dawley rat brain thalamus. The format is tissue-based. The following applies: tested as the 18F-labelled form. A digest of the protocol: as §2
The target is the same in data set [22]. Description: Binding affinity to NMDAR NR2B in Sprague-Dawley rat brain thalamus assessed per mg of protein. The data set is classed as tissue-based. Particulars: tested as the 18F-labelled form. The method, boiled down:
as §1

Data set [23] has the same target. Description: Ratio of Bmax to Kd at NMDAR NR2B in Sprague-Dawley rat brain cortex. The following applies: tested as the 18F-labelled form. The method, boiled down: as §2
Data set [24] shares this target. Description: Binding affinity to NMDAR NR2B in Sprague-Dawley rat brain olfactory tubercle assessed per mg of protein. The following applies: tested as the 18F-labelled form. The data set is classed as tissue-based. The method, boiled down:
as §1

Data set [25] shares this target. Description: Binding affinity to NMDAR NR2B in Sprague-Dawley rat brain cortex assessed per mg of protein. The data set is classed as tissue-based. Particulars: tested as the 18F-labelled form. A digest of the protocol:
as §1

Consider four compounds from ChEMBL document CHEMBL2034845, “Synthesis and in vitro characterization of trans- and cis-[(18)F]-4-methylbenzyl 4-[(pyrimidin-2-ylamino)methyl]-3-fluoropiperidine-1-carboxylates as new potential PET radiotracer candidates for the NR2B subtype N-methyl-D-aspartate receptor” (Eur J Med Chem, 2012).

T1 sequence (Q00960 whole entry): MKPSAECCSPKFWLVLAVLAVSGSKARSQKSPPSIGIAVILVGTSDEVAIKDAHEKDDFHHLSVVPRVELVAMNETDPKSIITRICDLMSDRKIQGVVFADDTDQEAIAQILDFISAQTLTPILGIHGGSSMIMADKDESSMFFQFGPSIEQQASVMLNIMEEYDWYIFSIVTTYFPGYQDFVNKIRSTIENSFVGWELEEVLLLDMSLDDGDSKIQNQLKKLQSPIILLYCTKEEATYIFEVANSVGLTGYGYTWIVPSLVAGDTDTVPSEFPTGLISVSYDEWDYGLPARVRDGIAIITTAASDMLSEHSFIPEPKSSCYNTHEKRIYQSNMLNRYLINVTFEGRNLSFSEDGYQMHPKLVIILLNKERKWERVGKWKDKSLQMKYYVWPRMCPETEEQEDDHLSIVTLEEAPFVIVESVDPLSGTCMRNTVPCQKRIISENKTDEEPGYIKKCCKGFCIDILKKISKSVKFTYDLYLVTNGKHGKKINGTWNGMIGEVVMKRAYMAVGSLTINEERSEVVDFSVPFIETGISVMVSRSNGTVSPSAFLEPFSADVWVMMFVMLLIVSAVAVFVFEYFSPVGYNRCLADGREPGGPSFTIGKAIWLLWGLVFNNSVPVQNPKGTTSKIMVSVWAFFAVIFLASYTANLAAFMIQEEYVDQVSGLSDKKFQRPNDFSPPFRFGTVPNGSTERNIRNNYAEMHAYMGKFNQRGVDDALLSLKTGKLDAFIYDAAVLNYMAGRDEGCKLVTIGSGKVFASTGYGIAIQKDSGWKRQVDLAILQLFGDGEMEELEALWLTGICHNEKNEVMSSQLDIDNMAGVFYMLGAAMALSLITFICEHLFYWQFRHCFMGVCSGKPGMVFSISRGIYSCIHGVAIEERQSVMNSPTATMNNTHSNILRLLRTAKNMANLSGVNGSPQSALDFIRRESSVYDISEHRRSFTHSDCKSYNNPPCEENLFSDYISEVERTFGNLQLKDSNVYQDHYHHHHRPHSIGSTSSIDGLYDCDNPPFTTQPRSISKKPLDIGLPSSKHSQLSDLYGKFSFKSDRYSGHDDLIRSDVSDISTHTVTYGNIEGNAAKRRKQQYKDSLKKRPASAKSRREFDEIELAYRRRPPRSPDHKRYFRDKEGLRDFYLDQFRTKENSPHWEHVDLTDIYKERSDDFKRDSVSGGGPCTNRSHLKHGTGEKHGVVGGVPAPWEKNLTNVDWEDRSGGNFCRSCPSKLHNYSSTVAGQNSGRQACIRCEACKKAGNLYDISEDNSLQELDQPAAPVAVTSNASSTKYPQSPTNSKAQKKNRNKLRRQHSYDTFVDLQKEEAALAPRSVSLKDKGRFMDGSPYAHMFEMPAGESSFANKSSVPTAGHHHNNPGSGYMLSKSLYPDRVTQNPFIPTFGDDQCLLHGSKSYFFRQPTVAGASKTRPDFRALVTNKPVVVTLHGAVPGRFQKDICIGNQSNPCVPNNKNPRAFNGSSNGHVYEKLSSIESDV
Chain of Glutamate receptor ionotropic, NMDA 2B (Rattus norvegicus) (Q00960 27-1482 limits assumed): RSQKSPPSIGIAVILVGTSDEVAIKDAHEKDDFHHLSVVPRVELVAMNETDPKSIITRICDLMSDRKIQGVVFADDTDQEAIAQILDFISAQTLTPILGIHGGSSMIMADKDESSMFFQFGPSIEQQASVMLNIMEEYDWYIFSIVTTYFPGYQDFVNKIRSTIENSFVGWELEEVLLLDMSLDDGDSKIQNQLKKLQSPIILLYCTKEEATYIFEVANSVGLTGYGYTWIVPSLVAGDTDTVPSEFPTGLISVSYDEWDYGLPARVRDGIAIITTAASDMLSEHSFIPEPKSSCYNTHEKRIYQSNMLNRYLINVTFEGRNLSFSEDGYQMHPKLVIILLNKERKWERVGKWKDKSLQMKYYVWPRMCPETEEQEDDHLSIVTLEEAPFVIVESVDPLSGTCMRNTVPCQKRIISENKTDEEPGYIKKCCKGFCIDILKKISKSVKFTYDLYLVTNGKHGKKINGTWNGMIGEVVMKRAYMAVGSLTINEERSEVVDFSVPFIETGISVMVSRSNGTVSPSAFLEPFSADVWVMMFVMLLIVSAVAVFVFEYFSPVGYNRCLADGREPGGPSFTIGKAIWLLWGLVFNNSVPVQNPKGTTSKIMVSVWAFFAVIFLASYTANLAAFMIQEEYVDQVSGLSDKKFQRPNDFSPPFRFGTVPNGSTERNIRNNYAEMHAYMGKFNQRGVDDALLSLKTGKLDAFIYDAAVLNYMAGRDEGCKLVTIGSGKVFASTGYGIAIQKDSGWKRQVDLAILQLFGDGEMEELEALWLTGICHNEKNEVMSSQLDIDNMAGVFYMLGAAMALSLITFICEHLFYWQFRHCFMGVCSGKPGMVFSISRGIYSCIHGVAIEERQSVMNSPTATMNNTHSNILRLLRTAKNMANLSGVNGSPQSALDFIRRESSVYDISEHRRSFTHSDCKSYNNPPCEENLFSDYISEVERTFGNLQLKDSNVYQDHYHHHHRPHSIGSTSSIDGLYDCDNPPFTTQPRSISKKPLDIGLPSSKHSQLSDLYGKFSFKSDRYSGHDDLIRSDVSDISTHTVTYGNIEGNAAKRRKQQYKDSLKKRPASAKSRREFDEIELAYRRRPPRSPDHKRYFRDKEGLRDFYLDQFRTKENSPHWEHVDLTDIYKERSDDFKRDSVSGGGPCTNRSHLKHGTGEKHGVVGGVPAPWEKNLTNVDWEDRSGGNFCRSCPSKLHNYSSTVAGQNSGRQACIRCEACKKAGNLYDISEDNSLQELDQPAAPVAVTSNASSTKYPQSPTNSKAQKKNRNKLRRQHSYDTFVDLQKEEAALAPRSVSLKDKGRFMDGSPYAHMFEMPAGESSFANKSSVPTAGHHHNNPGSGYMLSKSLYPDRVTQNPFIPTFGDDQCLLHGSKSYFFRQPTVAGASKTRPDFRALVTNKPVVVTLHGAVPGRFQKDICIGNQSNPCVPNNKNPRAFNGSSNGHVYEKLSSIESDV

As for `Cc1ccc(COC(=O)N2CC[C@H](CNc3ncccn3)[C@H]([18F])C2)cc1` (racemic), the Drug uptake result in data set [1] is “Not Active”; in [2], “Active”; in [5], “Not Active”; in data set [6], “Active”; in [9], 91%; in data set [10], “Active”. Also, the figures for the Drug uptake in [12] and in data set [14] were 76% and “Not Active”, respectively. Besides, the Kd – broadly, the concentration at which binding is half-saturated – in data set [3] stood at 15.2 nM; in data set [4], 9.8 nM; in [11], 9.3 nM; in data set [13] it was 9.1 nM; in [15] it was 5.9 nM. Besides, the log distribution coefficient (logD) (as a rule, lipophilicity at a set pH, counting ionised and neutral species) at 40 min, 10 µM in [7] was found to be 2.8. Besides, the Ratio in [8] is 12.1.
As to `Cc1ccc(COC(=O)N2CC[C@@H](CNc3ncccn3)[C@H]([18F])C2)cc1` (racemic), the Drug uptake result in data set [1] is “Not Active”; in [2], “Active”; in data set [5], “Not Active”; in [6], “Active”; in data set [9] it was 84%; in data set [10] it was “Active”. Also, the Drug uptake in data set [12] is reported as 62%; in data set [14], “Not Active”. Moreover, the equilibrium dissociation constant (Kd) was found to be 5.4 nM in data set [3]; 3.2 nM in [4]; 5.1 nM in [11]; 7.1 nM in [13]; 1.9 nM in data set [15]. In data set [7], this compound yielded a pH-dependent lipophilicity (logD) at 40 min, 10 µM of 2.66. For the same compound, the Ratio in [8] stood at 6.4.
On to `Cc1ccc(COC(=O)N2CC[C@@H](CNc3ncccn3)[C@H](F)C2)cc1` (racemic), for which the Ratio in [16] came to 22; in data set [17], 37; in [18] it was 21; in data set [21], 17; in data set [23] it was 25. In addition, the Bmax in data set [19] came to 1.05 pmol; in [20] it was 1.58 pmol; in [22], 0.86 pmol; in data set [24] it was 0.69 pmol; in data set [25] it was 0.77 pmol.
Turning to `Cc1ccc(COC(=O)N2CC[C@H](CNc3ncccn3)[C@H](F)C2)cc1` (racemic), the Ratio came to 19 in data set [16]; 18 in [17]; 15 in [18]; 8 in data set [21]; 15 in data set [23]. In addition, the Bmax stood at 1.41 pmol in data set [19]; 1.65 pmol in [20]; 1.12 pmol in data set [22]; 1.05 pmol in data set [24]; 1.5 pmol in [25].
